Values after ≈ are worked out from the molar mass of the structure shown. Where only a bound is given, the exact number is not on record here.

2 compounds from ChEMBL document CHEMBL1128718, “2-Substituted penems with amino acid-related side chains: synthesis and antibacterial activity of a new series of beta-lactam antibiotics” (1995) can be followed below.

What all share (type): functional
The test system of experiment [1] is Enterococcus faecalis. Description: In Vitro antibacterial activity against (Ef) Enterococcus faecalis ATCC 29212. An outline of the steps:
(§1)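 Panel of standard ATCC strains plus modified strains: methicillin-resistant, hyperpermeable, β-lactamase-producing (TEM1, TEM2, SHV) and β-lactamase-lacking. MIC determined in Mueller Hinton 2 medium, inoculum 10⁴ cells/mL, incubated 24 h at 37 °C.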

Experiment [2] has as its system Escherichia coli. Description: In Vitro antibacterial activity against (Ec L) Escherichia coli […] strain. The method, boiled down: as §1
Experiment [3] has as its system Escherichia coli. Kind of experiment: In Vitro antibacterial activity against (Ec SHV) Escherichia coli […] strain. An outline of the steps: as §1
The subject of experiment [4] is Escherichia coli. Description: In Vitro antibacterial activity against (Ec TEM1) Escherichia coli […] strain. The method, boiled down: as §1
In experiment [5] the test system is Escherichia coli. Description: In Vitro antibacterial activity against (Ec TEM2) Escherichia coli […] strain. The method, boiled down: as §1
Experiment [6] deals with Escherichia coli. Kind of experiment: In Vitro antibacterial activity against (Ec) Escherichia coli ATCC 25922. An outline of the steps:
as §1

Experiment [7] deals with Pseudomonas aeruginosa. Kind of experiment: In Vitro antibacterial activity against (Pa G242) hyperpermeable Pseudomonas aeruginosa strain. An outline of the steps:
as §1

Experiment [8] deals with Pseudomonas aeruginosa. Description: In Vitro antibacterial activity against (Pa) hyperpermeable Pseudomonas aeruginosa […] strain. The method, boiled down:
as §1

Experiment [9] relates to Pseudomonas aeruginosa. Kind of experiment: In Vitro antibacterial activity against(Pa) Pseudomonas aeruginosa ATCC 27853. An outline of the steps: as §1
Experiment [10] relates to Staphylococcus aureus. Kind of experiment: In vitro antibacterial activity against Sa MR(I) heterogeneous methicillin resistant Staphylococcus aureus. An outline of the steps:
(§2)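 MIC was determined in Mueller Hinton 2 medium with an inoculum of 10⁴ cells/mL and incubation for 24 h at 37 °C. Strains: Sa(I) is S. aureus ATCC 29213; Sa MR(I) is a heterogeneous methicillin-resistant S. aureus; Sa MR(II) is a homogeneous methicillin-resistant S. aureus.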

The test system of experiment [11] is Staphylococcus aureus. Description: In vitro antibacterial activity against Sa MR(II) homogeneous methicillin resistant Staphylococcus aureus. The method, boiled down:
as §2

In experiment [12] the test system is Staphylococcus aureus. Description: In vitro antibacterial activity against Sa(I) Staphylococcus aureus ATCC 29213. An outline of the steps:
as §2

In experiment [13] the test system is Staphylococcus aureus. Kind of experiment: In vitro antibacterial activity against Sa(II) Staphylococcus aureus ATCC 25923. An outline of the steps: as §1
Experiment [14] deals with Escherichia coli. Kind of experiment: In Vitro antibacterial activity against (Ec DC2) hyperpermeable Escherichia coli strain. The method, boiled down: as §1
The subject of experiment [15] is Aeromonas. Description: In vitro 90% of tested clinical Isolates of Aeromonas species(21). An outline of the steps:
(§3)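 Over 500 clinical isolates tested in total; the line gives the isolate count. MIC90 for aerobes by dilution in Mueller Hinton 2 medium, inoculum 10⁴ cells/mL, incubated 24 h at 37 °C.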

Experiment [16] relates to Moraxella catarrhalis. Kind of experiment: In vitro Anti Bacterial Activity (MIC90) against 90% of tested clinical Isolates of Branhamella catarrhalis(27).
Experiment [17] concerns Bacteroides fragilis. Kind of experiment: In vitro Anti Bacterial Activity (MIC90) against 90% of tested clinical Isolates of Bacteroides fragilis(15). An outline of the steps:
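MIC90 over clinical anaerobe isolates; MICs in Wilkins-Chalgren agar, inoculum 10⁵ cells/mL, 24–48 h at 37 °C.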

The subject of experiment [18] is Clostridium perfringens. Description: In vitro Anti Bacterial Activity (MIC90) against 90% of tested clinical Isolates of Clostridium perfringens(27). The method, boiled down: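 MIC90 over clinical isolates of this anaerobic species, taken from the MIC distribution. Anaerobes were tested on Wilkins-Chalgren agar with an inoculum of 10⁵ cells/mL and incubated 24–48 h at 37 °C.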

Experiment [19] relates to Enterococcus faecalis. Description: In vitro Anti Bacterial Activity (MIC90) against 90% of tested clinical Isolates of Enterococcus faecalis(47). An outline of the steps:
(§4)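 Aerobic clinical isolates; MICs in Mueller Hinton 2 medium, inoculum 10⁴ cells/mL, incubated 24 h at 37 °C; MIC90 taken across isolates of each species.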

In experiment [20] the test system is Enterococcus faecium. Description: In vitro Anti Bacterial Activity (MIC90) against 90% of tested clinical Isolates of Enterococcus faecium(47). An outline of the steps:
as §4

The test system of experiment [21] is Haemophilus influenzae. Description: In vitro Anti Bacterial Activity (MIC90) against 90% of tested clinical Isolates of Haemophilus Influenzae(21). An outline of the steps: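 MIC90 over clinical isolates; MICs in Haemophilus Test Medium Base with Haemophilus Test Medium Supplement, inoculum 10⁴ cells/mL, 24–48 h at 37 °C.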
In experiment [22] the test system is Klebsiella pneumoniae. Kind of experiment: In Vitro Anti Bacterial Activity (MIC90) against 90% of tested clinical Isolates of Klebsiella pneumoniae(20). The method, boiled down:
as §3

The subject of experiment [23] is Listeria monocytogenes. Kind of experiment: In vitro Anti Bacterial Activity (MIC90) against 90% of tested clinical Isolates of Listeria monocytogenes (20).
Experiment [24] relates to Streptococcus agalactiae. Description: In vitro Anti Bacterial Activity (MIC90) against 90% of tested clinical Isolates of Streptococcus agalactiaeB(21).
Experiment [25] deals with Staphylococcus aureus. Description: In vitro Anti Bacterial Activity (MIC90) against 90% of tested clinical Isolates of Staphylococcus aureus MS (6). An outline of the steps: as §4
In experiment [26] the test system is Staphylococcus aureus. Description: In vitro Anti Bacterial Activity (MIC90) against 90% of tested clinical Isolates of Staphylococcus aureus MV (20).
Experiment [27] has as its system Staphylococcus epidermidis. Description: In vitro Anti Bacterial Activity (MIC90) against 90% of tested clinical Isolates of S. epidermidis(13). The method, boiled down: as §4
In experiment [28] the test system is Streptococcus pyogenes. Description: In vitro Anti Bacterial Activity (MIC90) against 90% of tested clinical Isolates of Streptococcus pyogenes(31).
For experiment [29], the system named is Streptococcus pneumoniae. Description: In Vitro Anti Bacterial Activity (MIC90) against 90% of tested clinical Isolates of Streptococcus pneumoniae (23).
The test system of experiment [30] is Yersinia sp. Description: In Vitro Anti Bacterial Activity (MIC90) against 90% of tested clinical Isolates of Yersinia species(20). Particulars: Yersinia sp. (in: enterobacteria).

For the compound `C[C@@H](O)[C@H]1C(=O)N2C(C(=O)O)=C(CSC(=S)N(C)CC(N)=O)S[C@H]12`, the MIC was found to be 8 µg/mL (≈ 20.4 µM) in experiment [1]; 16 µg/mL (≈ 40.9 µM) in experiment [2]; 16 µg/mL (≈ 40.9 µM) in [3]; 8 µg/mL (≈ 20.4 µM) in experiment [4]; 8 µg/mL (≈ 20.4 µM) in experiment [5]; 8 µg/mL (≈ 20.4 µM) in experiment [6]. The MIC in experiment [7] was 8 µg/mL (≈ 20.4 µM); in [8], 4 µg/mL (≈ 10.2 µM); in experiment [9], above 64 µg/mL; in [10], 0.03 µg/mL (≈ 0.0766 µM); in experiment [11], 2 µg/mL (≈ 5.11 µM); in experiment [12], 0.12 µg/mL (≈ 0.307 µM). For the same compound, the results for the MIC in experiment [13] and in [14] were 0.12 µg/mL (≈ 0.307 µM) and 0.5 µg/mL (≈ 1.28 µM), respectively.

In the case of `CC1(C)S[C@@H]2[C@H](NC(=O)[C@H](N)c3ccc(O)cc3)C(=O)N2[C@H]1C(=O)O` [AMOXICILLIN], the MIC90 in experiment [15] was above 32 µg/mL; in experiment [16], 2 µg/mL (≈ 5.47 µM); in [17], 32 µg/mL (≈ 87.6 µM); in experiment [18] it was 0.06 µg/mL (≈ 0.164 µM); in experiment [19] it was 0.5 µg/mL (≈ 1.37 µM); in experiment [20] it was 32 µg/mL (≈ 87.6 µM). In addition, the MIC90 in [21] was 1 µg/mL (≈ 2.74 µM); in [22], above 64 µg/mL; in experiment [23], 0.5 µg/mL (≈ 1.37 µM); in experiment [24], 0.06 µg/mL (≈ 0.164 µM); in experiment [25], 1 µg/mL (≈ 2.74 µM); in experiment [26], 32 µg/mL (≈ 87.6 µM). The MIC90 in experiment [27] was 4 µg/mL (≈ 10.9 µM); in experiment [28] it was 0.015 µg/mL (≈ 0.041 µM); in experiment [29] it was 0.015 µg/mL (≈ 0.041 µM); in experiment [30], above 64 µg/mL.
